In ChEMBL document CHEMBL5356993, “Novel pyrazolo[3,4-d]pyrimidine derivatives: design, synthesis, anticancer evaluation, VEGFR-2 inhibition, and antiangiogenic activity” (RSC Med Chem, 2023):

Key:
NCI-H322M = experiment: Antiproliferative activity against human NCI-H322M cells assessed as cell growth inhibition at 10 uM incubated for 48 hrs by SRB assay relative to control; format: functional; details: read-out: GI
NCI-H460 = experiment: Antiproliferative activity against human NCI-H460 cells assessed as cell growth inhibition at 10 uM incubated for 48 hrs by SRB assay relative to control; format: functional; details: read-out: GI
NCI-H522 = experiment: Antiproliferative activity against human NCI-H522 cells assessed as cell growth inhibition at 10 uM incubated for 48 hrs by SRB assay relative to control; format: functional; details: read-out: GI
In short: (§1)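 Cells plated in 96-well plates at […] cells/well and preincubated 24 h at 37 °C, 5% CO2. Time-zero plates were TCA-fixed. Compound was diluted in medium with 50 µg/mL gentamicin and cells exposed for 48 h. Adherent cells fixed with 10% final TCA; suspension cells with 16% final TCA. Plates stained with 0.4% SRB in 1% acetic acid, dye solubilized in 10 mM Trizma, absorbance read at 515 nm. Percent growth calculated against time-zero and control.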

HCC 2998 = experiment: Antiproliferative activity against human HCC 2998 cells assessed as cell growth inhibition at 10 uM incubated for 48 hrs by SRB assay relative to control; format: functional; details: read-out: GI
HCT-116 = experiment: Antiproliferative activity against human HCT-116 cells assessed as cell growth inhibition at 10 uM incubated for 48 hrs by SRB assay relative to control; format: functional; details: read-out: GI
SF-268 = experiment: Antiproliferative activity against human SF-268 cells assessed as cell growth inhibition at 10 uM incubated for 48 hrs by SRB assay relative to control; format: functional; details: read-out: GI
SK-MEL-28 = experiment: Antiproliferative activity against human SK-MEL-28 cells assessed as cell growth inhibition at 10 uM incubated for 48 hrs by SRB assay relative to control; format: functional; details: read-out: GI; in short: as §1
SK-MEL-5 = experiment: Antiproliferative activity against human SK-MEL-5 cells assessed as cell growth inhibition at 10 uM incubated for 48 hrs by SRB assay relative to control; format: functional; details: read-out: GI; in short: as §1
IGROV-1 = experiment: Antiproliferative activity against human IGROV-1 cells assessed as cell growth inhibition at 10 uM incubated for 48 hrs by SRB assay relative to control; format: functional; details: read-out: GI
OVCAR-3 = experiment: Antiproliferative activity against human OVCAR-3 cells assessed as cell growth inhibition at 10 uM incubated for 48 hrs by SRB assay relative to control; format: functional; details: read-out: GI; in short: as §1
OVCAR-8 = experiment: Antiproliferative activity against human OVCAR-8 cells assessed as cell growth inhibition at 10 uM incubated for 48 hrs by SRB assay relative to control; format: functional; details: read-out: GI
NCI/ADR-RES = experiment: Antiproliferative activity against human NCI-ADR-RES cells assessed as cell growth inhibition at 10 uM incubated for 48 hrs by SRB assay relative to control; format: functional; details: read-out: GI
SK-OV-3 = experiment: Antiproliferative activity against human SK-OV-3 cells assessed as cell growth inhibition at 10 uM incubated for 48 hrs by SRB assay relative to control; format: functional; details: read-out: GI; in short: as §1
786-0 = experiment: Antiproliferative activity against human 786-0 cells assessed as cell growth inhibition at 10 uM incubated for 48 hrs by SRB assay relative to control; format: functional; details: read-out: GI
SN12C = experiment: Antiproliferative activity against human SN12C cells assessed as cell growth inhibition at 10 uM incubated for 48 hrs by SRB assay relative to control; format: functional; details: read-out: GI
TK-10 = experiment: Antiproliferative activity against human TK-10 cells assessed as cell growth inhibition at 10 uM incubated for 48 hrs by SRB assay relative to control; format: functional; details: read-out: GI
In short: (§2)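 Cells pre-incubated 24 h at 37°C, 5% CO2, then exposed to compound (DMSO stock diluted in medium with 50 µg/mL gentamicin) for 48 h. Adherent cells fixed with cold TCA (final 10%, 60 min, 4°C); suspension cells fixed with 16% TCA final. Stained with 0.4% SRB in 1% acetic acid for 10 min, dye solubilized in 10 mM Trizma base, absorbance read at 515 nm. Growth calculated against time-zero and untreated control plates.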

PC-3 = experiment: Antiproliferative activity against human PC-3 cells assessed as cell growth inhibition at 10 uM incubated for 48 hrs by SRB assay relative to control; format: functional; details: read-out: GI
MCF7 = experiment: Antiproliferative activity against human MCF7 cells assessed as cell growth inhibition at 10 uM incubated for 48 hrs by SRB assay relative to control; format: functional; details: read-out: GI
Hs-578T = experiment: Antiproliferative activity against human Hs-578T cells assessed as cell growth inhibition at 10 uM incubated for 48 hrs by SRB assay relative to control; format: functional; details: read-out: GI; in short: as §1
T47D [1] = experiment: Antiproliferative activity against human T47D cells assessed as cell growth inhibition at 10 uM incubated for 48 hrs by SRB assay relative to control; format: functional; details: read-out: GI; in short: as §2
MDA-MB-468 [2] = experiment: Antiproliferative activity against human MDA-MB-468 cells assessed as cell growth inhibition at 10 uM incubated for 48 hrs by SRB assay relative to control; format: functional; details: read-out: GI
NCI-H23 = experiment: Antiproliferative activity against human NCI-H23 cells assessed as cell growth inhibition at 10 uM incubated for 48 hrs by SRB assay relative to control; format: functional; details: read-out: GI
NCI-H226 = experiment: Antiproliferative activity against human NCI-H226 cells assessed as cell growth inhibition at 10 uM incubated for 48 hrs by SRB assay relative to control; format: functional; details: read-out: GI; in short: as §1
HOP-62 = experiment: Antiproliferative activity against human HOP-62 cells assessed as cell growth inhibition at 10 uM incubated for 48 hrs by SRB assay relative to control; format: functional; details: read-out: GI
CCRF-CEM = experiment: Antiproliferative activity against human CCRF-CEM cells assessed as cell growth inhibition at 10 uM incubated for 48 hrs by SRB assay relative to control; format: functional; details: read-out: GI; in short: as §1
[3] = Cytotoxicity against human MCF-10A cells assessed as cell growth inhibition incubated for 72 hrs by MTT assay
MDA-MB-468 [4] = experiment: Cytotoxicity against human MDA-MB-468 cells assessed as cell growth inhibition incubated for 72 hrs by MTT assay; format: functional, cell-based; details: MDA-MB-468, 72 h
T47D [5] = experiment: Cytotoxicity against human T47D cells assessed as cell growth inhibition incubated for 72 hrs by MTT assay; format: functional, cell-based
[6] = Selectivity index, ratio of IC50 for human MCF-10A cells to IC50 for human MDA-MB-468 cells; details: MCF-10A cells versus MDA-MB-468 cells
[7] = Selectivity index, ratio of IC50 for human MCF-10A cells to IC50 for human T47D cells; details: MCF-10A cells versus T47D cells
[8] = target: Vascular endothelial growth factor receptor 2 (Homo sapiens, UniProt P35968); experiment: Inhibition of VEGFR-2 (unknown origin) incubated for 45 mins by Kinase-Glo Max assay
Vascular endothelial growth factor receptor 2, sequence (P35968 whole entry): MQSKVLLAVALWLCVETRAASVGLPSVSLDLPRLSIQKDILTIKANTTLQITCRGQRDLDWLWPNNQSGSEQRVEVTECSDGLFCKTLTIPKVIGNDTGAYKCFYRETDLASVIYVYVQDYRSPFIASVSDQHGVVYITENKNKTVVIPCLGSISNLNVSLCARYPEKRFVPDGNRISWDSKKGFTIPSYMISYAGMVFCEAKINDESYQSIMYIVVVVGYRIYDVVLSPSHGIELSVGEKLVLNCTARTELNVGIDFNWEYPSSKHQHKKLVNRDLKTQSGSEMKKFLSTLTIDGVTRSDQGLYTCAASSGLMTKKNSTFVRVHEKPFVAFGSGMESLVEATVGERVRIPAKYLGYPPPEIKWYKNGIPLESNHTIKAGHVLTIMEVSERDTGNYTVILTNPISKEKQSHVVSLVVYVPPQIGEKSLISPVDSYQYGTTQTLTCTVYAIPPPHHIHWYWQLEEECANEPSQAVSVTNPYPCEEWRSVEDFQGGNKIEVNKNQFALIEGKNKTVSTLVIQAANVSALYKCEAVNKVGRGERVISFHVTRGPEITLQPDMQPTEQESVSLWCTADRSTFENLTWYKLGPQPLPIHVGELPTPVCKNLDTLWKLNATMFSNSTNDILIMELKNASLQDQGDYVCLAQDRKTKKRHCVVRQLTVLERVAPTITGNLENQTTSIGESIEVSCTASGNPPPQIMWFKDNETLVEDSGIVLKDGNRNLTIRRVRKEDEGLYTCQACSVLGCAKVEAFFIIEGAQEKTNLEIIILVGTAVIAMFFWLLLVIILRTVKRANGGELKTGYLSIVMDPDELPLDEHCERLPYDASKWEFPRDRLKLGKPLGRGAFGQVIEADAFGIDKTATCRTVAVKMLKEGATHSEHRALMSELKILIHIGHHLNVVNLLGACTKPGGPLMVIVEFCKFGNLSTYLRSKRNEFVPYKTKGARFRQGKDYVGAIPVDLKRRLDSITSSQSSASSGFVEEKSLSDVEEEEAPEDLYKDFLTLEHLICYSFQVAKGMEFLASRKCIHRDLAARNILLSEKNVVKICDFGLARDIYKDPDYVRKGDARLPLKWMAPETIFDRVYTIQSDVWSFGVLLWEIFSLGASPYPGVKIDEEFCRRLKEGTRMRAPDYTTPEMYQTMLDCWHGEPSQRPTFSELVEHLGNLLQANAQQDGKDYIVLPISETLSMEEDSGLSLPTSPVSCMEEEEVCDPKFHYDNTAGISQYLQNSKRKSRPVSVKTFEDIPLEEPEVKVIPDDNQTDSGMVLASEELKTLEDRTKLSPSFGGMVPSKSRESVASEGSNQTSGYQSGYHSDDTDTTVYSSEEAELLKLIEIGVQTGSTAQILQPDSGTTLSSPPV

HUVEC = experiment: Antiangiogenic activity against HUVEC cells assessed as wound closure at IC50 incubated for 72 hrs by wound healing assay (reference value: 98.518 %); format: functional, Homo sapiens
MDA-MB-468 [9] = experiment: Induction of cell cycle arrest in human MDA-MB-468 cells assessed as accumulation of cells at G0 to G1 phase at IC50 incubated for 24 hrs by RNase/PI staining based flow cytometry (reference value: 59.02 %); format: functional
MDA-MB-468 [10] = experiment: Induction of cell cycle arrest in human MDA-MB-468 cells assessed as decrease in cell population at G0 to G1 phase at IC50 incubated for 24 hrs by RNase/PI staining based flow cytometry relative to control; format: functional; set-up: scale not given: the % may be the effect or the level left

Row | SMILES | inhibition of growth at 10 µM (NCI-H322M) [%] | inhibition of growth at 10 µM (NCI-H460) [%] | inhibition of growth at 10 µM (NCI-H522) [%] | inhibition of growth at 10 µM (HCC 2998) [%] | inhibition of growth at 10 µM (HCT-116) [%] | inhibition of growth at 10 µM (SF-268) [%] | inhibition of growth at 10 µM (SK-MEL-28) [%] | inhibition of growth at 10 µM (SK-MEL-5) [%] | inhibition of growth at 10 µM (IGROV-1) [%] | inhibition of growth at 10 µM (OVCAR-3) [%] | inhibition of growth at 10 µM (OVCAR-8) [%] | inhibition of growth at 10 µM (NCI/ADR-RES) [%] | inhibition of growth at 10 µM (SK-OV-3) [%] | inhibition of growth at 10 µM (786-0) [%] | inhibition of growth at 10 µM (SN12C) [%] | inhibition of growth at 10 µM (TK-10) [%] | inhibition of growth at 10 µM (PC-3) [%] | inhibition of growth at 10 µM (MCF7) [%] | inhibition of growth at 10 µM (Hs-578T) [%] | inhibition of growth at 10 µM (T47D [1]) [%] | also measured
1 | Cc1nc2c(cnn2-c2ccccc2)c(=O)n1-c1ccc(NC(=O)c2ccc(Cl)cc2)cc1 | < 15 | 28.8 | 32.3 | 15.8 | 44.5 | < 15 | 17.1 | 80.3 | 21.3 | 17.4 | 43.4 | 44.5 | < 15 | 20.3 | 17 | 19.9 | 36.7 | 46.8 | 20.1 | 72.5 | inhibition of growth at 10 µM (MDA-MB-468 [2]): 84.3%; inhibition of growth at 10 µM (NCI-H23): 47.2%; inhibition of growth at 10 µM (NCI-H226): 49.1%; inhibition of growth at 10 µM (HOP-62): 41.1%; inhibition of growth at 10 µM (CCRF-CEM): 25.3%; IC50 at 72 h [3]: 34.6 µM; IC50 (MDA-MB-468 [4]): 10.7 µM; IC50 (T47D [5]): 20.1 µM; selectivity ratio [6]: 3.24; selectivity ratio [7]: 1.72; IC50 [8]: 0.2 µM
2 | Cc1nc2c(cnn2-c2ccccc2)c(=O)n1-c1ccc(NC(=O)c2ccccc2)cc1 | < 15 | 27.9 | 20.7 | < 15 | 41.9 | 21.5 | < 15 | 76.2 | < 15 | 16.8 | 38.4 | 30.4 | 19 | 20.4 | 24.3 | 18.6 | 29.5 | 47.1 | 28.9 | 72.4 | inhibition of growth at 10 µM (MDA-MB-468 [2]): 71%; inhibition of growth at 10 µM (NCI-H23): 45.5%; inhibition of growth at 10 µM (NCI-H226): 44.7%; inhibition of growth at 10 µM (HOP-62): 37.9%; inhibition of growth at 10 µM (CCRF-CEM): 49.5%; IC50 at 72 h [3]: 55.5 µM; IC50 (MDA-MB-468 [4]): 27 µM; IC50 (T47D [5]): 35.5 µM; selectivity ratio [6]: 2.05; selectivity ratio [7]: 1.56; IC50 [8]: 0.178 µM
3 | Cc1nc2c(cnn2-c2ccccc2)c(=O)n1-c1ccc(N)cc1 | < 15 | 16.8 | < 15 | < 15 | 25.9 | 17.4 | < 15 | 66.8 | 15 | < 15 | < 15 | < 15 | < 15 | < 15 | 21.1 | 21.8 | 18 | 37.6 | 21.4 | 64.9 | inhibition of growth at 10 µM (MDA-MB-468 [2]): 62.4%; inhibition of growth at 10 µM (NCI-H23): 40.1%; inhibition of growth at 10 µM (NCI-H226): 18%; inhibition of growth at 10 µM (HOP-62): 16.2%; inhibition of growth at 10 µM (CCRF-CEM): 21%
4 | Cc1nc2c(cnn2-c2ccccc2)c(=O)n1-c1ccc(NC(=O)c2ccc(F)cc2)cc1 | < 15 | 45.6 | 36.1 | 20.1 | 51.7 | < 15 | 16.2 | > 100 | 26.5 | < 15 | 36.3 | 57.2 | < 15 | 17.5 | 25.6 | 29 | 46.9 | 64.2 | 21.3 | 82 | inhibition of growth at 10 µM (MDA-MB-468 [2]): 85.5%; inhibition of growth at 10 µM (NCI-H23): 49.8%; inhibition of growth at 10 µM (NCI-H226): 43.8%; inhibition of growth at 10 µM (HOP-62): 35.4%; inhibition of growth at 10 µM (CCRF-CEM): 65.2%; IC50 at 72 h [3]: 22.8 µM; IC50 (MDA-MB-468 [4]): 3.34 µM; IC50 (T47D [5]): 4.79 µM; selectivity ratio [6]: 6.81; selectivity ratio [7]: 4.75; IC50 [8]: 0.063 µM; Activity (HUVEC): 75.555%; Activity (MDA-MB-468 [9]): 52.86%; Activity (MDA-MB-468 [10]): 10.43%
5 | Cc1ccc(C(=O)Nc2ccc(-n3c(C)nc4c(cnn4-c4ccccc4)c3=O)cc2)cc1 | < 15 | 24.6 | 28.8 | < 15 | 48.5 | < 15 | 19.3 | 93 | 28.4 | < 15 | 23.2 | 47.3 | < 15 | < 15 | 26.7 | 17.7 | 28.4 | 52.2 | 15.2 | 65.4 | inhibition of growth at 10 µM (MDA-MB-468 [2]): 78.9%; inhibition of growth at 10 µM (NCI-H23): 46.5%; inhibition of growth at 10 µM (NCI-H226): 45.2%; inhibition of growth at 10 µM (HOP-62): 21.2%; inhibition of growth at 10 µM (CCRF-CEM): 53.7%; IC50 at 72 h [3]: 58.2 µM; IC50 (MDA-MB-468 [4]): 16 µM; selectivity ratio [6]: 3.63; IC50 [8]: 0.261 µM
